Test results as given in ChEMBL document CHEMBL4138056, “T- and B-cell immunosuppressive activity of novel α-santonin analogs with humoral and cellular immune response in Balb/c mice” (Medchemcomm, 2017).

What was measured:
B-cell line [1] = assay: Immunosuppressive activity in Balb/c mouse B cells assessed as inhibition of LPS-induced cell proliferation at 1 uM after 48 hrs by MTT assay relative to control; type: functional
Method in brief: (§1)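 Balb/c spleen single-cell suspension, RBCs lysed with tris-ammonium chloride, viability by trypan blue; 1×10^6 cells/mL stimulated with LPS (10 μg/mL) for B cells, test agent 1, 10 or 100 μM, 48 h at 37 °C, 5% CO2. MTT 4 h, DMSO solubilization, OD 540 nm; % change vs mitogen control; triplicate, three separate experiments.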

Murine T-cell line [2] = assay: Immunosuppressive activity in Balb/c mouse T cells assessed as inhibition of ConA-induced cell proliferation at 100 uM after 48 hrs by MTT assay relative to control
B-cell line [3] = assay: Immunosuppressive activity in Balb/c mouse B cells assessed as inhibition of LPS-induced cell proliferation at 100 uM after 48 hrs by MTT assay relative to control; type: functional; method in brief: as §1
B-cell line [4] = assay: Immunosuppressive activity in Balb/c mouse B cells assessed as inhibition of LPS-induced cell proliferation at 10 uM after 48 hrs by MTT assay relative to control; type: functional; method in brief: as §1
Murine T-cell line [5] = assay: Cytotoxicity against Balb/c mouse T cells assessed as decrease in cell survival at 1 uM by MTT assay; type: cell-based
Method in brief: (§2)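 Balb/c splenocytes (RBC lysed with tris-ammonium chloride, trypan blue viability) seeded at 1×10^6 cells/mL with Con A or LPS (10 μg/mL each) and test agent at 1, 10 or 100 μM for 48 h at 37 °C, 5% CO2; MTT added for 4 h, formazan dissolved in DMSO, OD 540 nm. Cytotoxicity scored +/−; triplicate, three separate experiments.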

Murine T-cell line [6] = assay: Immunosuppressive activity in Balb/c mouse T cells assessed as inhibition of ConA-induced cell proliferation at 10 uM after 48 hrs by MTT assay relative to control
Murine T-cell line [7] = assay: Immunosuppressive activity in Balb/c mouse T cells assessed as inhibition of ConA-induced cell proliferation at 1 uM after 48 hrs by MTT assay relative to control
B-cell line [8] = assay: Cytotoxicity against Balb/c mouse B cells assessed as decrease cell survival at 100 uM by MTT assay; type: cell-based; method in brief: as §2
B-cell line [9] = assay: Cytotoxicity against Balb/c mouse B cells assessed as decrease cell survival at 1 uM by MTT assay; type: cell-based; method in brief: as §2
Murine T-cell line [10] = assay: Cytotoxicity against Balb/c mouse T cells assessed as decrease in cell survival at 10 uM by MTT assay; type: cell-based; method in brief: as §2
Murine T-cell line [11] = assay: Cytotoxicity against Balb/c mouse T cells assessed as decrease in cell survival at 100 uM by MTT assay; type: cell-based; method in brief: as §2
B-cell line [12] = assay: Cytotoxicity against Balb/c mouse B cells assessed as decrease cell survival at 10 uM by MTT assay; type: cell-based; method in brief: as §2
Murine T-cell line [13] = assay: Immunostimulant activity in Balb/c mouse T cells assessed as induction of ConA-induced cell proliferation at 100 uM after 48 hrs by MTT assay relative to control
B-cell line [14] = assay: Immunostimulant activity in Balb/c mouse B cells assessed as induction of LPS-induced cell proliferation at 100 uM after 48 hrs by MTT assay relative to control; type: cell-based; method in brief: as §1

COc1ccc(NC(=O)CCC(=O)Oc2cc(C)c3c(c2C)[C@@H]2OC(=O)[C@@H](C)[C@@H]2CC3)cc1
inhibition at 1 µM (B-cell line [1]): 17.7%
inhibition at 100 µM (Murine T-cell line [2]): 58%
inhibition at 100 µM (B-cell line [3]): 68%
inhibition at 10 µM (B-cell line [4]): 52%
Activity (Murine T-cell line [5]): Non-Toxic
inhibition at 10 µM (Murine T-cell line [6]): 35%
inhibition at 1 µM (Murine T-cell line [7]): 1%
Activity (B-cell line [8]): Toxic
Activity (B-cell line [9]): Non-Toxic
Activity (Murine T-cell line [10]): Non-Toxic
Activity (Murine T-cell line [11]): Toxic
Activity (B-cell line [12]): Non-Toxic

Cc1cc(OC(=O)c2ccccc2)c(C)c2c1CC[C@H]1[C@H](C)C(=O)O[C@@H]21
inhibition at 1 µM (B-cell line [1]): 18.8%
Activity (Murine T-cell line [13]): 23.94%
inhibition at 100 µM (B-cell line [3]): 17.7%
inhibition at 10 µM (B-cell line [4]): 43.8%
Activity (Murine T-cell line [5]): Non-Toxic
inhibition at 10 µM (Murine T-cell line [6]): 39.4%
inhibition at 1 µM (Murine T-cell line [7]): 71.8%
Activity (B-cell line [8]): Non-Toxic
Activity (B-cell line [9]): Non-Toxic
Activity (Murine T-cell line [10]): Non-Toxic
Activity (Murine T-cell line [11]): Non-Toxic
Activity (B-cell line [12]): Non-Toxic

Cc1cc(OCc2ccc(Cl)cc2)c(C)c2c1CC[C@H]1[C@H](C)C(=O)O[C@@H]21
inhibition at 1 µM (B-cell line [1]): 37%
inhibition at 100 µM (Murine T-cell line [2]): 45%
inhibition at 100 µM (B-cell line [3]): 28%
inhibition at 10 µM (B-cell line [4]): 37%
Activity (Murine T-cell line [5]): Non-Toxic
inhibition at 10 µM (Murine T-cell line [6]): 33%
inhibition at 1 µM (Murine T-cell line [7]): 15%
Activity (B-cell line [8]): Toxic
Activity (B-cell line [9]): Non-Toxic
Activity (Murine T-cell line [10]): Non-Toxic
Activity (Murine T-cell line [11]): Toxic
Activity (B-cell line [12]): Non-Toxic

CCCC(=O)Oc1cc(C)c2c(c1C)[C@@H]1OC(=O)[C@@H](C)[C@@H]1CC2
inhibition at 1 µM (B-cell line [1]): 12.5%
inhibition at 100 µM (Murine T-cell line [2]): 71.9%
inhibition at 100 µM (B-cell line [3]): 69.8%
inhibition at 10 µM (B-cell line [4]): 35.4%
Activity (Murine T-cell line [5]): Non-Toxic
inhibition at 10 µM (Murine T-cell line [6]): 38%
inhibition at 1 µM (Murine T-cell line [7]): 28.5%
Activity (B-cell line [8]): Non-Toxic
Activity (B-cell line [9]): Non-Toxic
Activity (Murine T-cell line [10]): Non-Toxic
Activity (Murine T-cell line [11]): Non-Toxic
Activity (B-cell line [12]): Non-Toxic

CCOc1cc(C)c2c(c1C)[C@@H]1OC(=O)[C@@H](C)[C@@H]1CC2
inhibition at 1 µM (B-cell line [1]): 35%
Activity (Murine T-cell line [13]): 16%
inhibition at 100 µM (B-cell line [3]): 46%
inhibition at 10 µM (B-cell line [4]): 1%
Activity (Murine T-cell line [5]): Non-Toxic
inhibition at 10 µM (Murine T-cell line [6]): 5%
inhibition at 1 µM (Murine T-cell line [7]): 28%
Activity (B-cell line [8]): Toxic
Activity (B-cell line [9]): Non-Toxic
Activity (Murine T-cell line [10]): Toxic
Activity (Murine T-cell line [11]): Toxic
Activity (B-cell line [12]): Toxic

CC(=O)Oc1cc(C)c2c(c1C)[C@@H]1OC(=O)[C@@H](C)[C@@H]1CC2
inhibition at 1 µM (B-cell line [1]): 51.8%
inhibition at 100 µM (Murine T-cell line [2]): 63%
inhibition at 100 µM (B-cell line [3]): 68%
inhibition at 10 µM (B-cell line [4]): 44.3%
Activity (Murine T-cell line [5]): Non-Toxic
inhibition at 10 µM (Murine T-cell line [6]): 45.2%
inhibition at 1 µM (Murine T-cell line [7]): 39.7%
Activity (B-cell line [8]): Toxic
Activity (B-cell line [9]): Non-Toxic
Activity (Murine T-cell line [10]): Non-Toxic
Activity (Murine T-cell line [11]): Toxic
Activity (B-cell line [12]): Non-Toxic

CCCCOc1cc(C)c2c(c1C)[C@@H]1OC(=O)[C@@H](C)[C@@H]1CC2
inhibition at 1 µM (B-cell line [1]): 25.2%
inhibition at 100 µM (Murine T-cell line [2]): 33.8%
inhibition at 100 µM (B-cell line [3]): 39%
inhibition at 10 µM (B-cell line [4]): 33.3%
Activity (Murine T-cell line [5]): Non-Toxic
inhibition at 10 µM (Murine T-cell line [6]): 51%
inhibition at 1 µM (Murine T-cell line [7]): 32%
Activity (B-cell line [8]): Non-Toxic
Activity (B-cell line [9]): Non-Toxic
Activity (Murine T-cell line [10]): Non-Toxic
Activity (Murine T-cell line [11]): Non-Toxic
Activity (B-cell line [12]): Non-Toxic

CCCOc1cc(C)c2c(c1C)[C@@H]1OC(=O)[C@@H](C)[C@@H]1CC2
inhibition at 1 µM (B-cell line [1]): 47%
Activity (Murine T-cell line [13]): 36%
inhibition at 100 µM (B-cell line [3]): 43%
inhibition at 10 µM (B-cell line [4]): 49%
Activity (Murine T-cell line [5]): Non-Toxic
inhibition at 10 µM (Murine T-cell line [6]): 41%
inhibition at 1 µM (Murine T-cell line [7]): 33%
Activity (B-cell line [8]): Toxic
Activity (B-cell line [9]): Non-Toxic
Activity (Murine T-cell line [10]): Toxic
Activity (Murine T-cell line [11]): Toxic
Activity (B-cell line [12]): Toxic

Cc1cc(OC(=O)CCC(=O)Nc2ccccc2Cl)c(C)c2c1CC[C@H]1[C@H](C)C(=O)O[C@@H]21
inhibition at 1 µM (B-cell line [1]): 27.7%
inhibition at 100 µM (Murine T-cell line [2]): 56%
inhibition at 100 µM (B-cell line [3]): 69%
inhibition at 10 µM (B-cell line [4]): 51%
Activity (Murine T-cell line [5]): Non-Toxic
inhibition at 10 µM (Murine T-cell line [6]): 45%
inhibition at 1 µM (Murine T-cell line [7]): 13%
Activity (B-cell line [8]): Non-Toxic
Activity (B-cell line [9]): Non-Toxic
Activity (Murine T-cell line [10]): Non-Toxic
Activity (Murine T-cell line [11]): Non-Toxic
Activity (B-cell line [12]): Non-Toxic

CCCCCC(=O)Oc1cc(C)c2c(c1C)[C@@H]1OC(=O)[C@@H](C)[C@@H]1CC2
inhibition at 1 µM (B-cell line [1]): 22.9%
inhibition at 100 µM (Murine T-cell line [2]): 78.9%
inhibition at 10 µM (B-cell line [4]): 26%
Activity (Murine T-cell line [5]): Non-Toxic
inhibition at 10 µM (Murine T-cell line [6]): 46%
inhibition at 1 µM (Murine T-cell line [7]): 39.4%
Activity (B-cell line [8]): Toxic
Activity (B-cell line [9]): Non-Toxic
Activity (Murine T-cell line [10]): Toxic
Activity (B-cell line [14]): 7.29%
Activity (Murine T-cell line [11]): Toxic
Activity (B-cell line [12]): Toxic

Cc1cc(OC(=O)CCC(=O)Nc2ccccc2F)c(C)c2c1CC[C@H]1[C@H](C)C(=O)O[C@@H]21
inhibition at 1 µM (B-cell line [1]): 21%
inhibition at 100 µM (Murine T-cell line [2]): 66.7%
inhibition at 100 µM (B-cell line [3]): 77.9%
inhibition at 10 µM (B-cell line [4]): 44%
Activity (Murine T-cell line [5]): Non-Toxic
inhibition at 10 µM (Murine T-cell line [6]): 41.7%
inhibition at 1 µM (Murine T-cell line [7]): 16.7%
Activity (B-cell line [8]): Non-Toxic
Activity (B-cell line [9]): Non-Toxic
Activity (Murine T-cell line [10]): Non-Toxic
Activity (Murine T-cell line [11]): Non-Toxic
Activity (B-cell line [12]): Non-Toxic

Cc1cc(OC(=O)CCC(=O)O)c(C)c2c1CC[C@H]1[C@H](C)C(=O)O[C@@H]21
inhibition at 1 µM (B-cell line [1]): 33.3%
inhibition at 100 µM (Murine T-cell line [2]): 61.7%
inhibition at 100 µM (B-cell line [3]): 5.2%
inhibition at 10 µM (B-cell line [4]): 42.7%
Activity (Murine T-cell line [5]): Non-Toxic
inhibition at 10 µM (Murine T-cell line [6]): 53.4%
inhibition at 1 µM (Murine T-cell line [7]): 29.4%
Activity (B-cell line [8]): Toxic
Activity (B-cell line [9]): Non-Toxic
Activity (Murine T-cell line [10]): Toxic
Activity (Murine T-cell line [11]): Toxic
Activity (B-cell line [12]): Toxic

COc1cc(C)c2c(c1C)[C@@H]1OC(=O)[C@@H](C)[C@@H]1CC2
inhibition at 1 µM (B-cell line [1]): 42%
inhibition at 100 µM (Murine T-cell line [2]): 16.1%
inhibition at 100 µM (B-cell line [3]): 21%
inhibition at 10 µM (B-cell line [4]): 19.1%
Activity (Murine T-cell line [5]): Toxic
inhibition at 10 µM (Murine T-cell line [6]): 23.2%
inhibition at 1 µM (Murine T-cell line [7]): 50%
Activity (B-cell line [8]): Toxic
Activity (B-cell line [9]): Toxic
Activity (Murine T-cell line [10]): Toxic
Activity (Murine T-cell line [11]): Toxic
Activity (B-cell line [12]): Toxic

CCC(=O)Oc1cc(C)c2c(c1C)[C@@H]1OC(=O)[C@@H](C)[C@@H]1CC2
inhibition at 1 µM (B-cell line [1]): 20%
inhibition at 100 µM (Murine T-cell line [2]): 41%
inhibition at 100 µM (B-cell line [3]): 69%
inhibition at 10 µM (B-cell line [4]): 43%
Activity (Murine T-cell line [5]): Toxic
inhibition at 10 µM (Murine T-cell line [6]): 33%
inhibition at 1 µM (Murine T-cell line [7]): 11.7%
Activity (B-cell line [8]): Toxic
Activity (B-cell line [9]): Toxic
Activity (Murine T-cell line [10]): Toxic
Activity (Murine T-cell line [11]): Toxic
Activity (B-cell line [12]): Toxic

CCCCCOc1cc(C)c2c(c1C)[C@@H]1OC(=O)[C@@H](C)[C@@H]1CC2
inhibition at 1 µM (B-cell line [1]): 29.5%
inhibition at 100 µM (Murine T-cell line [2]): 29.4%
inhibition at 100 µM (B-cell line [3]): 9.59%
inhibition at 10 µM (B-cell line [4]): 32.4%
Activity (Murine T-cell line [5]): Toxic
inhibition at 10 µM (Murine T-cell line [6]): 33.1%
inhibition at 1 µM (Murine T-cell line [7]): 11.1%
Activity (B-cell line [8]): Toxic
Activity (B-cell line [9]): Toxic
Activity (Murine T-cell line [10]): Toxic
Activity (Murine T-cell line [11]): Toxic
Activity (B-cell line [12]): Toxic
